From ChEMBL document CHEMBL4834402, “Discovery of TAK-981, a First-in-Class Inhibitor of SUMO-Activating Enzyme for the Treatment of Cancer” (J Med Chem, 2021)
In brackets after ≈: the same amount, converted by molar mass. Activity calls are given as the source filed them. The calls are words filed in the database; no cut-off is given here.

How the values were obtained:
SUMO-activating enzyme [1] = molecular target: T1, SUMO-activating enzyme (Homo sapiens, UniProt Q9UBT2); assay: Inhibition of SAE in human HCT116 cells assessed as reduction in redistribution of SUMO2/3 proteins from nucleus to cytosol incubated for 4 hrs by immunofluorescence assay; format: cell-based, HCT-116
Summary of the method: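 HCT-116 cells exposed to compound across a concentration range for 4 h, then stained with anti-SUMO2/3 monoclonal antibody. Automated imaging scored the nuclear (inner) to cytoplasmic (outer) SUMO2/3 ratio. IC50 taken from the dose response.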

[2] = molecular target: SUMO-activating enzyme (Homo sapiens) (UniProt Q9UBE0+Q9UBT2); assay: Inhibition of SAE in human HCT116 cells xenografted in NCr nude mouse assessed as improvement in SUMO-inhibitor adduct durability at 50 mg/kg, iv and measured up to 16 hrs by mass spectrometry; format: organism-based; details: HCT-116
Summary of the method: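 Single IV dose at t = 0 to female Ncr nude mice bearing HCT-116 tumors, n = 3 per time point. Tumors harvested 2, 4, 8 and 16 h post-injection. Read-out is the adduct/SAE ratio: quantity of SUMO-compound adduct over quantity of total SAE enzyme, both measured by mass spectrometry. Values are averaged per time point.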

[3] = Half life in rat plasma at 1 mg/kg, iv; format: ADME, organism-based
[4] = AUC in rat blood at 10 mg/kg, po; format: ADME, organism-based; design: dose 10 mg/kg
Carbonic anhydrase 2 = Carbonic anhydrase 2 (Homo sapiens, UniProt P00918); assay: Inhibition of recombinant human CA2 expressed in Escherichia coli using fluorescein diacetate as substrate at […] by fluorometric esterase assay
OCI-Ly10 [5] = assay: Cytotoxicity against human OCI-LY10 cells assessed as reduction in cell viability after 72 hrs by CellTiter-Glo luminescent assay; format: functional, cell-based; details: OCI-Ly10, 72 h
[6] = Apparent permeability across basolateral to apical side in human Caco2 cells; format: ADME, cell-based; details: Caco-2
[7] = Volume of distribution at steady state in rat plasma at 1 mg/kg, iv; format: ADME, organism-based; details: read-out: Vdss
[8] = Volume of distribution at steady state in rat blood at 1 mg/kg, iv; format: ADME, organism-based; details: read-out: Vdss
[9] = Solubility of compound in 10% hydroxypropyl-beta-cyclodextrin after 24 hrs; format: physicochemical
[10] = Inhibition of recombinant UAE (unknown origin) in presence of ATP at Km concentration by HTRF assay; design: species or system Homo sapiens
[11] = Oral bioavailability in rat plasma at 10 mg/kg; format: ADME, organism-based
[12] = Oral bioavailability in rat blood at 10 mg/kg; format: ADME, organism-based
HCT-116 [13] = assay: Antitumor activity against human HCT-116 cells xenografted in Ncr/nude mouse assessed as tumor growth inhibition at 50 mg/kg, iv administered thrice per week for 21 days and measured twice weekly; format: functional, organism-based; details: time 21.0 day
Summary of the method: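 Female Ncr/nude mice carrying HCT-116 tumors (~200 mm3) were randomized, n = 8/group, with treatment from Day 1. Schedules were QD x21 (Days 1–21) or QD x3/week (three consecutive dosing days, four off). Tumor volume was measured twice weekly.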

SUMO-activating enzyme [14] = molecular target: T1, SUMO-activating enzyme; assay: Inhibition of recombinant SAE (unknown origin) assessed as reduction in transfer of SUMO1 to UBC9 using SUMO1 as a substrate in presence of ATP at Km concentration by HTRF assay; format: protein-complex assay
Summary of the method: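 HTRF transthiolation assay measuring transfer of SUMO1 to UBC9, the E2 for SAE.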

SUMO-activating enzyme [15] = molecular target: T1, SUMO-activating enzyme; assay: Inhibition of SAE in human HCT116 cells assessed as redistribution of SUMO2/3 proteins from nucleus to cytosol preincubated for 2 hrs followed by compound washout and measured after 8 hrs by immunofluorescence assay; format: cell-based, HCT-116
Summary of the method: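 Washout format of the SUMO2/3 immunofluorescence assay in HCT116 cells. Cells were exposed to a range of concentrations for 2 h, then washed free of compound.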

HCT-116 [16] = assay: Cytotoxicity against human HCT116 cells assessed as reduction in cell viability after 72 hrs by CellTiter-Glo luminescent assay; format: functional, cell-based; details: HCT-116, 72 h
NEDD8 activating enzyme = molecular target: T2, NEDD8 activating enzyme (Homo sapiens, UniProt Q8TBC4); assay: Inhibition of recombinant NAE (unknown origin) in presence of ATP at Km concentration by HTRF assay; format: protein-complex assay
T2 sequence (Q8TBC4 whole entry): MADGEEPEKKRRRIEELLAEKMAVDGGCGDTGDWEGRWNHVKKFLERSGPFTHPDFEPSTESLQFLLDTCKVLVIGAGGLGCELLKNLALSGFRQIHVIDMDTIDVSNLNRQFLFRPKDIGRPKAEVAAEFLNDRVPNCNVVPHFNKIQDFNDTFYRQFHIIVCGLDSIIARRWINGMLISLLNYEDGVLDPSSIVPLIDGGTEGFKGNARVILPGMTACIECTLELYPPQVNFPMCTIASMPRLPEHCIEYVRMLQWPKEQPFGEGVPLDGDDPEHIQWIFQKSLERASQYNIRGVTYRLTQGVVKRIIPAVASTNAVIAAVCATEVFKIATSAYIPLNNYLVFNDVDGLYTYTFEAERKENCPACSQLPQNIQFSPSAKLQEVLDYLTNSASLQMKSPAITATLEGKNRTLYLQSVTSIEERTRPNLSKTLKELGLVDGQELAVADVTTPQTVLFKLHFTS
T2 sequence (Q13564 whole entry): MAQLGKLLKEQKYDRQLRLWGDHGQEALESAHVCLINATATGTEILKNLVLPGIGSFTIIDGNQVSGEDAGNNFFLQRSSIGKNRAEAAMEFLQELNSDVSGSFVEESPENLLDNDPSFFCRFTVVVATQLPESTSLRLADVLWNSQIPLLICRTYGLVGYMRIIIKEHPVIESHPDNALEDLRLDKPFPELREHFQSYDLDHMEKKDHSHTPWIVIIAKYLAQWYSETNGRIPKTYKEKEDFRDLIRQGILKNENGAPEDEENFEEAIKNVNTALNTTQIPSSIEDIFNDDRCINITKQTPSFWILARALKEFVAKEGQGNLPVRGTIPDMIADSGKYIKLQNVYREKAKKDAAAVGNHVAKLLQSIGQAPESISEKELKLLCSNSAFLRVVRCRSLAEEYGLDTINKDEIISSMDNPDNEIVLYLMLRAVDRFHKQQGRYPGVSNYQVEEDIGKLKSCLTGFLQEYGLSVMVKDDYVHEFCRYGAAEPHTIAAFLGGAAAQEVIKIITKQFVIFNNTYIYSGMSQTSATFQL

[17] = Clearance in rat plasma at 1 mg/kg, iv; format: ADME, organism-based; details: in vivo
[18] = AUC in rat plasma at 10 mg/kg, po; format: ADME, organism-based; design: dose 10 mg/kg
OCI-Ly10 [19] = assay: Antitumor activity against human OCI-Ly10 cells xenografted in CB17 SCID mouse assessed as tumor growth inhibition at 50 mg/kg, iv administered thrice per week for 21 days and measured twice weekly; format: functional, organism-based; details: time 21.0 day
Summary of the method: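 Female CB17 SCID mice carrying OCI-Ly10 tumors (~200 mm3) were randomized, n = 8/group, with treatment from Day 1. Schedules were QD x21 (Days 1–21) or QD x3/week (three consecutive dosing days, four off). Tumor volume was measured twice weekly.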

[20] = Lipophilicity, logD of compound at pH 7.4; format: physicochemical; details: buffer
[21] = Efflux ratio of apparent permeability across basolateral to apical side over apical to basolateral side in human Caco-2 cells; format: ADME, cell-based
[22] = Apparent permeability across apical to basolateral side in human Caco2 cells; format: ADME, cell-based; details: Caco-2

T1 sequence (Q9UBE0 whole entry): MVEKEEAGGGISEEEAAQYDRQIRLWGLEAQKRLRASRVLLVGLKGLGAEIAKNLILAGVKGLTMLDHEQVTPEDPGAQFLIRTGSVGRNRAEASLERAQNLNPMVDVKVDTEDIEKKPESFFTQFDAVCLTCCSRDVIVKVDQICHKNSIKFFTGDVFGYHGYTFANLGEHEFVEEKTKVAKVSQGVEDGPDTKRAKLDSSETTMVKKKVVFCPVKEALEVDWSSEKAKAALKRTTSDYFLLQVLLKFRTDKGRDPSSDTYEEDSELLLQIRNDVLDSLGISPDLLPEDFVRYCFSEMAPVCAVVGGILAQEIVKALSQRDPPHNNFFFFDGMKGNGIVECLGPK
T1 sequence (Q9UBT2 whole entry): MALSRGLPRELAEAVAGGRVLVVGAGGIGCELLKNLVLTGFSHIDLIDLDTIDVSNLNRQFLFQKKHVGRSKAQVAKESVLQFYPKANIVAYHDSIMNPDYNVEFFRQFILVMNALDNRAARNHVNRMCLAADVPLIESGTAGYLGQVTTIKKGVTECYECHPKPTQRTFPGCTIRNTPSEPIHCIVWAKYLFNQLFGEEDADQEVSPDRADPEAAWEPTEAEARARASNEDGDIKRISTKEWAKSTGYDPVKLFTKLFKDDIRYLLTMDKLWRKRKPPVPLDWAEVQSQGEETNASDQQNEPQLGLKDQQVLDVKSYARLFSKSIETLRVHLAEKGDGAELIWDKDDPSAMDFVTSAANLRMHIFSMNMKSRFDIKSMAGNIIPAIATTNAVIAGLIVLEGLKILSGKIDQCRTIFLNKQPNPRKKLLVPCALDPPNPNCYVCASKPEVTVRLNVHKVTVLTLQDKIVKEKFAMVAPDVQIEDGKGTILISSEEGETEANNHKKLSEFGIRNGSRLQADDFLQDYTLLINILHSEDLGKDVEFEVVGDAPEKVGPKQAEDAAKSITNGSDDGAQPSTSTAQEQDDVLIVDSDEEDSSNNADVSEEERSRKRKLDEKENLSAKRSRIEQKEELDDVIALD

half-life [3]: 2.1 h
AUC [4]: 32 µM·h
IC50 (Carbonic anhydrase 2): 20 nM
Papp B→A [6]: 46 ×10⁻⁶ cm/s
Vd [7]: 8.5 L/kg
Vd [8]: 0.2 L/kg
solubility at 24 h [9]: 20 mg/mL (≈ 34.6 mM)
IC50 [10]: > 1000 nM
bioavailability [11]: 7.3%
bioavailability [12]: 10%
IC50 (NEDD8 activating enzyme): 960 nM
clearance [17]: 61.7 mL/min/kg
AUC [18]: 0.3 µM·h
logD [20]: 2.1
efflux ratio [21]: > 16
Papp A→B [22]: 0.3 ×10⁻⁶ cm/s
SMILES: Cc1sc(C(=O)c2cncnc2N[C@@H]2C[C@H](COS(N)(=O)=O)[C@@H](O)C2)cc1[C@@H]1NCCc2ccc(Cl)cc21
IC50 (SUMO-activating enzyme [1]): 15 nM
inhibition [2]: Active
EC50 (OCI-Ly10 [5]): 4 nM
Activity (HCT-116 [13]): Active
IC50 (SUMO-activating enzyme [14]): 1 nM
IC50 (SUMO-activating enzyme [15]): 46 nM
EC50 (HCT-116 [16]): 63 nM
Activity (OCI-Ly10 [19]): Active
